Source: ChEMBL document CHEMBL2040739, “Effect of phosphodiesterase 7 (PDE7) inhibitors in experimental autoimmune encephalomyelitis mice. Discovery of a new chemically diverse family of compounds” (J Med Chem, 2012)
Blank lines part the entries; values can stand above or below the compound they belong to. Active and inactive are the calls of the source. The rule behind the calls is not given here.

What was measured:
[1] = biological target: T1, High affinity 3',5'-cyclic-AMP phosphodiesterase 7A (Homo sapiens, UniProt Q13946); experiment: Inhibition of human recombinant PDE7A1-mediated [3H]cAMP hydrolysis at 10 uM after 20 mins by scintillation proximity assay
T1 sequence (Q13946 whole entry): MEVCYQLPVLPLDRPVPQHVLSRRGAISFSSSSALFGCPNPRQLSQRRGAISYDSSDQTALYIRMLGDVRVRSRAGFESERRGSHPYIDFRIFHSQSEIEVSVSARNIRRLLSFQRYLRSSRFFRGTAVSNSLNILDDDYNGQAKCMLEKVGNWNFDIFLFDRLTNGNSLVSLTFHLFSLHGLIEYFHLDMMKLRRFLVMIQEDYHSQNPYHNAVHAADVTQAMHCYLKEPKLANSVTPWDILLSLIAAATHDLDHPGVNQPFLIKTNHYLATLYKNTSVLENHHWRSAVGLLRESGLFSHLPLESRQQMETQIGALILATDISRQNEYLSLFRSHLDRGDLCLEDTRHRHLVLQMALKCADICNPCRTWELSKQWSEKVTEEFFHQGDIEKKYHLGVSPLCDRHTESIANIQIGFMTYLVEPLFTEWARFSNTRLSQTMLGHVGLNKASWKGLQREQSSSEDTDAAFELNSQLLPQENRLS
How it was run: (§1)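 Scintillation proximity assay with human recombinant full-length enzyme: PDE7A1 or PDE3A at 0.02 unit, or PDE7B at 0.5 unit. Enzyme incubated with 5 nCi [3H]cAMP for 20 min at 30 °C. SPA beads added, shaken 1 h at room temperature, then settled 30 min before counting. Single-point screens at 10 μM run in duplicate. IC50 from a sigmoidal dose−response fit.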

[2] = biological target: T1, High affinity 3',5'-cyclic-AMP phosphodiesterase 7A; experiment: Inhibition of human recombinant PDE7A1-mediated [3H]cAMP hydrolysis after 20 mins by scintillation proximity assay; how it was run: as §1
[3] = biological target: 3',5'-cyclic-AMP phosphodiesterase 7B (Homo sapiens) (UniProt Q9NP56); experiment: Inhibition of human recombinant PDE7B-mediated [3H]cAMP hydrolysis at 10 uM after 20 mins by scintillation proximity assay; how it was run: as §1
Sequence of 3',5'-cyclic-AMP phosphodiesterase 7B (Homo sapiens) (Q9NP56 whole entry): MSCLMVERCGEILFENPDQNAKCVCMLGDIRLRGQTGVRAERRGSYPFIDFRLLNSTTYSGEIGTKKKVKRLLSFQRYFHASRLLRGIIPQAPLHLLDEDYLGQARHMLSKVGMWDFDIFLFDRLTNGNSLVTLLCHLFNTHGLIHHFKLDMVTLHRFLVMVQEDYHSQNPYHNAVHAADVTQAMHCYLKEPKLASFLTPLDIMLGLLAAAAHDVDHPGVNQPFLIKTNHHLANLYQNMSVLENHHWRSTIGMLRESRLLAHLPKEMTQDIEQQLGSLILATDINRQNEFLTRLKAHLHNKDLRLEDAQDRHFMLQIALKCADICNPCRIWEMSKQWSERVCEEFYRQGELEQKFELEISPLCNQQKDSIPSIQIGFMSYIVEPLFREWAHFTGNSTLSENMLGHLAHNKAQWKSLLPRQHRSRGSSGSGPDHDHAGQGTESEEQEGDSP

Astrocyte = experiment: Antiinflammatory activity in rat astrocytes assessed as inhibition of LPS-induced nitrite production at 5 to 10 uM incubated for 1 hr prior to LPS-challenge measured after 24 hrs by Griess method; format: functional, cell-based
How it was run: (§2)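 Glial cells from neonatal rat cerebral cortex; microglia and astrocytes separated by shaking and cultured 1 week. Purity >98% by OX42 and GFAP staining. Microglia kept with 10 ng/mL GM-CSF. Cells given compound for 1 h, then LPS (10 μg/mL) for 24 h. Nitrite in the supernatant measured by Griess reaction at 492/540 nm. Mean ± SD of six replications in three experiments.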

[4] = Cytotoxicity against rat astrocytes at 5 to 10 uM after 16 hrs by MTT assay; format: cell-based; details: astrocyte
How it was run: (§3)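 Primary neonatal rat cortical astrocytes or microglia, after 1 week in culture, exposed to compound for 16 h. MTT at 0.5 mg/mL for 4 h, then solubilized in 10% SDS/0.01 M HCl for 12 h in the dark. Absorbance read at 595 nm. Six replications in three experiments.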

[5] = biological target: T2, cGMP-inhibited 3',5'-cyclic phosphodiesterase 3A (Homo sapiens, UniProt Q14432); experiment: Inhibition of human recombinant PDE3A-mediated [3H]cAMP hydrolysis after 20 mins by scintillation proximity assay; how it was run: as §1
T2 sequence (Q14432 whole entry): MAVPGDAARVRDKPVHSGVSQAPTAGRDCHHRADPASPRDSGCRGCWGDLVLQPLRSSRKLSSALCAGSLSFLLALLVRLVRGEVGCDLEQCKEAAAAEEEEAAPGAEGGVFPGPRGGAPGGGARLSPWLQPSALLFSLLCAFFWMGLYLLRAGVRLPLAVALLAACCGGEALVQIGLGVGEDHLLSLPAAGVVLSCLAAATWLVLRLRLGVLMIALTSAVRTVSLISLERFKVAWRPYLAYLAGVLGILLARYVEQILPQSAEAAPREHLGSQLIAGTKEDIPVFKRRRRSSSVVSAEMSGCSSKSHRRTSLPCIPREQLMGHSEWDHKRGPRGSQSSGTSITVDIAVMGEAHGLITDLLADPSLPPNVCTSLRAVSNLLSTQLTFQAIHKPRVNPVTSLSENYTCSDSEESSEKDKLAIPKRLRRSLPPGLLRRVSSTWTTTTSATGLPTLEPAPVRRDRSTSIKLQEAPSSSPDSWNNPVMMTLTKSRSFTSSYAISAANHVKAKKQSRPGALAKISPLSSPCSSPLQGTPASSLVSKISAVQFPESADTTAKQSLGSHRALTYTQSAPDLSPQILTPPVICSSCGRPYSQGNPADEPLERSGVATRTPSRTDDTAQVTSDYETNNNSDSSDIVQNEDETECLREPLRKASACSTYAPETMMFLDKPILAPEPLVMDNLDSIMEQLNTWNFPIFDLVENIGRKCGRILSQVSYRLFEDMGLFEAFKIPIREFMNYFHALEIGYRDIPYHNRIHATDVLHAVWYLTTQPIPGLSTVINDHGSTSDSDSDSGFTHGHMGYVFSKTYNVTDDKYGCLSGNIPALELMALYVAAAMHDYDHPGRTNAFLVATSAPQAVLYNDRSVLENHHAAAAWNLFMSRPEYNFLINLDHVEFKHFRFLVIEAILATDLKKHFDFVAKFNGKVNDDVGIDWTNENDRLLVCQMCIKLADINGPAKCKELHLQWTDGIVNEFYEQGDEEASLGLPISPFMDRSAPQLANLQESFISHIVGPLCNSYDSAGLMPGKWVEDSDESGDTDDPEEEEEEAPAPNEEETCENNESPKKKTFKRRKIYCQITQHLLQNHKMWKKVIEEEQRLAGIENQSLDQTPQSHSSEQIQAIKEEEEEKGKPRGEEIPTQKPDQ

Mus musculus [6] = experiment: Antiinflammatory activity in C57BL/6J mouse MOG(35 to 55)-induced experimental autoimmune encephalomyelitis model assessed as inhibition of clinical symptoms at 10 mg/kg, ip dosed daily for 16 days starting at day 5 after disease onset measured on day 32 post-immunization; format: functional, organism-based; set-up: dose 10 mg/kg
Mus musculus [7] = experiment: Toxicity in C57BL/6J mouse MOG(35 to 55)-induced experimental autoimmune encephalomyelitis model assessed as decrease in body weight at 10 mg/kg, ip dosed daily for 26 days starting at day 5 after disease onset measured on day 42 post-immunization; format: organism-based; set-up: dose 10 mg/kg, route intraperitoneal; details: in vivo, 624 h
Homo sapiens [8] = organism: Homo sapiens; experiment: Selectivity index, ratio of IC50 for human recombinant PDE7A1 to IC50 for human recombinant PDE3A
How it was run: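 Ratio of IC50 values for PDE7A1 and PDE3A, each obtained by scintillation proximity assay with [3H]cAMP for 20 min at 30 °C.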

[9] = biological target: 3',5'-cyclic-AMP phosphodiesterase 4B (Homo sapiens, UniProt Q07343); experiment: Inhibition of human recombinant PDE4B2 using fluorescein 3',5'-cyclic phosphate after 60 mins by IMAP fluorescence polarization assay
Sequence of 3',5'-cyclic-AMP phosphodiesterase 4B (Q07343 whole entry): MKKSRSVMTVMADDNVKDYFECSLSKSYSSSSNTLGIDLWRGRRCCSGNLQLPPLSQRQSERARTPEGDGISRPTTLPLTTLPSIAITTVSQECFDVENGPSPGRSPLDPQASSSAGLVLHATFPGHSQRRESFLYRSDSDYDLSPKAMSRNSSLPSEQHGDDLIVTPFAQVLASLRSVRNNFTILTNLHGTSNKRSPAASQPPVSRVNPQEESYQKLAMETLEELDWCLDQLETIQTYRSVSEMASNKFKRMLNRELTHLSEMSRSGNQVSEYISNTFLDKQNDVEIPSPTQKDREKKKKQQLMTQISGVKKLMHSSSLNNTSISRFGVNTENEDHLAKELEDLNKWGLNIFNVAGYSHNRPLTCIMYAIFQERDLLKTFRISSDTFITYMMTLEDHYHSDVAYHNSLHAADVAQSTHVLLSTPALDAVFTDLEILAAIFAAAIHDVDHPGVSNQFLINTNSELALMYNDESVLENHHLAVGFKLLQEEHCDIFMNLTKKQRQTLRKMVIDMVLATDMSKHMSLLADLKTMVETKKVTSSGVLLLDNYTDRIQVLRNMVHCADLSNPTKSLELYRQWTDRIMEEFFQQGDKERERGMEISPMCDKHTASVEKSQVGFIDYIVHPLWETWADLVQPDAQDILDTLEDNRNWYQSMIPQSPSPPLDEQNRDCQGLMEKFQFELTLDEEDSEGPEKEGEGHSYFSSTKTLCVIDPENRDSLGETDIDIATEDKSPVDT
How it was run: (§4)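 IMAP fluorescence polarization assay. Human recombinant PDE4B2 or PDE4D3 (0.05 U) incubated with 1 nM fluorescein adenosine 3′,5′-cyclic phosphate for 60 min at ambient temperature. Stopped with IMAP binding reagent and left 1 h before reading FP. IC50 from a sigmoidal dose−response fit.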

[10] = Cytotoxicity against rat microglia cells at 5 to 10 uM after 16 hrs by MTT assay; format: cell-based; how it was run: as §3
[11] = Permeability across after 2 hrs 30 mins by pig brain lipid membrane based PAMPA-BBB assay; format: ADME; details: read-out: permeability
How it was run: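 PAMPA-BBB assay. Donor wells coated with porcine polar brain lipid in dodecane (20 mg/mL). Compound dissolved in EtOH/PBS pH 7.4; acceptor holds PBS/EtOH 70/30. Sandwich left 2 h 30 min at 25 °C. Concentrations read by UV at 3−5 wavelengths, in three wells and two independent runs. Ten reference drugs included for validation.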

[12] = biological target: 3',5'-cyclic-AMP phosphodiesterase 4D (Homo sapiens, UniProt Q08499); experiment: Inhibition of human recombinant PDE4D3 using fluorescein 3',5'-cyclic phosphate after 60 mins by IMAP fluorescence polarization assay; how it was run: as §4
Sequence of 3',5'-cyclic-AMP phosphodiesterase 4D (Q08499 whole entry): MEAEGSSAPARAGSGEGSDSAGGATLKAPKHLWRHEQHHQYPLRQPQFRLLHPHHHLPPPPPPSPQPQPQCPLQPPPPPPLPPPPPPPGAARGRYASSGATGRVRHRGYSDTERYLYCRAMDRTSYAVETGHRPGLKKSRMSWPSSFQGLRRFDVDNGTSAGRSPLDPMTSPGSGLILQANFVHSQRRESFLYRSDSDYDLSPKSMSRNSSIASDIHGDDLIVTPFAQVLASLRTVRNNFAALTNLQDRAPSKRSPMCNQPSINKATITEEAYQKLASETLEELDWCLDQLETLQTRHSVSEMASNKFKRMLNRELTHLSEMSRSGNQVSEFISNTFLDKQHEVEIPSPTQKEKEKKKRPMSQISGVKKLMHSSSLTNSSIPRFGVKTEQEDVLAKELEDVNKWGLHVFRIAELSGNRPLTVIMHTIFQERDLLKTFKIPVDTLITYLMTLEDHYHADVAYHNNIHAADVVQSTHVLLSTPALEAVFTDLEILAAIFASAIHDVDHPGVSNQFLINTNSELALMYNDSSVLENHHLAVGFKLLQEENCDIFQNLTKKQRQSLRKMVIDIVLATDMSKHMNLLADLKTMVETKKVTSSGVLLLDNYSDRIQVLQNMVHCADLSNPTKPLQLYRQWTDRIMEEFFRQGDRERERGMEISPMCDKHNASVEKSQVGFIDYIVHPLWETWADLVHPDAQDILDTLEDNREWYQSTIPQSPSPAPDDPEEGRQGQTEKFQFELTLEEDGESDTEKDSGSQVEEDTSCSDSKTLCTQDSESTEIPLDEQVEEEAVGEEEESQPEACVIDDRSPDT

Microglia = experiment: Antiinflammatory activity in rat microglia cells assessed as inhibition of LPS-induced nitrite production at 5 to 10 uM incubated for 1 hr prior to LPS-challenge measured after 24 hrs by Griess method; format: functional, cell-based; how it was run: as §2
Mus musculus [13] = experiment: Antiinflammatory activity in C57BL/6J mouse MOG(35 to 55)-induced experimental autoimmune encephalomyelitis model assessed as inhibition of clinical symptoms at 10 mg/kg, ip dosed daily for 26 days starting at day 5 after disease onset measured on day 42 post-immunization; format: functional, organism-based; set-up: dose 10 mg/kg
[14] = biological target: T2, cGMP-inhibited 3',5'-cyclic phosphodiesterase 3A; experiment: Inhibition of human recombinant PDE3A-mediated [3H]cAMP hydrolysis at 10 uM after 20 mins by scintillation proximity assay; how it was run: as §1
[15] = biological target: T3, High affinity 3',5'-cyclic-AMP phosphodiesterase 7A (Mus musculus) (UniProt P70453); experiment: Inhibition of PDE7A1 in mouse RAW cells assessed as increase in cAMP level at 10 to 30 uM after 60 mins by enzyme immunoassay; format: cell-based
T3 sequence (whole entry): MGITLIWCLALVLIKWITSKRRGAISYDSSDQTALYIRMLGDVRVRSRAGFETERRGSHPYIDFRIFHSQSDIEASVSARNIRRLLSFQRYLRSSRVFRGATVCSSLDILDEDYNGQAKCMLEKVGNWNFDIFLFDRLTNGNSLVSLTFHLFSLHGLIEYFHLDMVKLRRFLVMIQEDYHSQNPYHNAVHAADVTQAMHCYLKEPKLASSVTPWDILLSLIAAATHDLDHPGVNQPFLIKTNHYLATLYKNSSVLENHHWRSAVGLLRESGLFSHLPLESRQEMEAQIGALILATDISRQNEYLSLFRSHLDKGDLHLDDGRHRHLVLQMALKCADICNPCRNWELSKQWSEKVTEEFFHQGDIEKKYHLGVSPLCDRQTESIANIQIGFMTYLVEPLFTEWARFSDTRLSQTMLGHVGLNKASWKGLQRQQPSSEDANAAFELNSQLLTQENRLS
How it was run: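 RAW cells seeded at 3 × 10^4 per well and incubated overnight. Compound added for 60 min at 10 or 30 μM. Intracellular cAMP quantified by enzyme immunoassay kit.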

[16] = biological target: T1, High affinity 3',5'-cyclic-AMP phosphodiesterase 7A; experiment: Competitive inhibition of human recombinant PDE7A1 using 5 nM to 2 uM cAMP as substrate by Lineweaver-Burk plot analysis
How it was run: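 PDE7A1 scintillation proximity assay with unlabeled cAMP varied from 5 nM to 2 μM, against fixed [3H]cAMP tracer. Two inhibitor concentrations tested, with AMP formation measured. Data analysed by Lineweaver−Burk plots. Triplicate measurements, mean ± SEM.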

Homo sapiens [17] = organism: Homo sapiens; experiment: Selectivity index, ratio of IC50 for human recombinant PDE3A to IC50 for human recombinant PDE7A1
[18] = biological target: T1, High affinity 3',5'-cyclic-AMP phosphodiesterase 7A; experiment: Inhibition of PDE7A1

inhibition [1]: -9.9%
SMILES: COc1cc(COC(=O)c2ccc(C)o2)cc(OC)c1OC

inhibition [3]: 23.2%
IC50 [2]: 5.17 µM
IC50 [5]: 54.6 µM
Ratio IC50 (Homo sapiens [8]): 0.09
IC50 [9]: 12.4 µM
Papp at 2.5 h [11]: 8.1 ×10⁻⁶ cm/s
IC50 [12]: 66.3 µM
inhibition [1]: 57.9%
inhibition [14]: 46.1%
inhibition [15]: Active
Ki [16]: 5.91 µM
Ratio IC50 (Homo sapiens [17]): 10
SMILES: COc1cc(COC(=O)c2ccc(-c3ccccc3)o2)cc(OC)c1OC
Activity (Astrocyte): Active
Activity [4]: Non-toxic
Activity (Mus musculus [6]): Active
Activity (Mus musculus [7]): Toxic
Activity [10]: Non-toxic
Activity (Microglia): Active
Activity (Mus musculus [13]): inactive

inhibition [1]: 14%
SMILES: COc1cc(COC(=O)c2ccc(-c3cccc(C(F)(F)F)c3)o2)cc(OC)c1OC

IC50 [2]: 3.2 µM
IC50 [5]: 3.9 µM
Ratio IC50 (Homo sapiens [8]): 0.82
inhibition [1]: 70.5%
inhibition [14]: 49.6%
Ki [16]: 7.22 µM
SMILES: COc1cc(CNC(=O)c2ccc(-c3ccc(C)cc3[N+](=O)[O-])o2)cc(OC)c1OC
Activity (Astrocyte): Active
Activity [4]: Non-toxic
Activity [10]: Non-toxic
Activity (Microglia): Active

inhibition [1]: 44.8%
SMILES: COc1ccc(COC(=O)c2ccc(-c3ccccc3)o2)cc1

inhibition [1]: 16.4%
SMILES: CCOc1cc(C(=O)OCc2ccc(-c3ccc(C)cc3)o2)cc(OCC)c1OCC

IC50 [2]: 7.31 µM
inhibition [1]: 49.1%
inhibition [14]: 11%
SMILES: COc1cc(COC(=O)c2ccc(-c3ccc(Cl)cc3[N+](=O)[O-])o2)cc(OC)c1OC
Activity (Astrocyte): Active
Activity [4]: Non-toxic
Activity [10]: Non-toxic
Activity (Microglia): Active

inhibition [1]: 28%
SMILES: CCOc1cc(COC(=O)c2ccc(-c3ccc(C)cc3)o2)cc(OCC)c1OCC

Further lines, the compound ahead of its results:

SMILES: COc1cc(C(=O)OCc2ccc(-c3ccc([N+](=O)[O-])cc3)o2)cc(OC)c1OC
IC50 [2]: 33.4 µM
inhibition [1]: 49.5%

SMILES: COc1cc(COC(=O)c2ccc(-c3ccc(C)cc3)o2)cc(OC)c1OC
inhibition [1]: 30.7%

SMILES: COc1ccc(-c2ccc(C(=O)OCc3cc(OC)c(OC)c(OC)c3)o2)cc1
inhibition [1]: 14%

SMILES: CCOc1cc(C(=O)OCc2ccc(-c3ccc([N+](=O)[O-])cc3C)o2)cc(OCC)c1OCC
inhibition [1]: 29%
IC50 [18]: 0.58 µM

SMILES: COc1ccc(COC(=O)c2ccc(-c3ccc(Cl)cc3[N+](=O)[O-])o2)cc1
inhibition [1]: 41.6%

SMILES: COc1cc(COC(=O)c2ccc(-c3cc(C(F)(F)F)ccc3Cl)o2)cc(OC)c1OC
inhibition [1]: 8%

SMILES: CCOc1cc(C(=O)OCc2ccc(-c3ccccc3)o2)cc(OCC)c1OCC
IC50 [2]: 12.3 µM
Activity (Astrocyte): Active
Activity [4]: Non-toxic
IC50 [5]: 104 µM
Ratio IC50 (Homo sapiens [8]): 0.12
Activity [10]: Non-toxic
Activity (Microglia): Active
inhibition [1]: 48.8%
inhibition [14]: 3%

SMILES: COc1cc(COC(=O)c2ccc(-c3ccc(C)cc3[N+](=O)[O-])o2)cc(OC)c1OC
inhibition [1]: 28.8%
